Values without a mark were called inactive.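 Rule for the calls: active = GFP response vs DMSO above 150% with enough events counted; inconclusive = fewer than 70 events counted for a yeast strain; inactive = the rest.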
Test: yeast TOR reporter LAP4-GFP retest – cell-based, third cherry pick, flow cytometry, confirmation (AID 504338);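 note: ratio to plate DMSO wells so 100% equals DMSO level rather than 0%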
Settings: S. cerevisiae LAP4-GFP strain, 3 h, at 10 µM, active compounds read high
Method in brief: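 material = yeast LAP4-GFP strain | medium = synthetic complete growth medium for yeast | doses = 10 µM, one concentration | schedule = compound exposure for 3 h at 30 °C | signal = flow cytometric GFP fluorescence | read-out basis = percent of mean DMSO-control median fluorescence | control set = rapamycin 400 ng/mL as positive control, DMSO wells as reference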

| Structure (SMILES) | GFP response vs DMSO [%] |
| --- | --- |
| CCC(C)Nc1nc(N)c([N+](=O)[O-])c(Nc2cc(OC)ccc2OC)n1 (configuration not stated) | 101 |
| Cc1ccc(Nc2cc(=O)[nH]c(=O)[nH]2)cc1Cl | 103 |
| COc1cccc(N/C=C/C(=O)c2ccc(Cl)cc2)c1 | 111 |
| CC(=O)NCCOc1cccc2cccnc12 | 107 |
| CNc1nc(C)c([N+](=O)[O-])c(Nc2ccc(OC)cc2)n1 | 108 |
| OCCN1CCN(c2ncnc3ccc(Br)cc23)CC1 | 104 |
| COc1cccc(N/C(C)=C/C(=O)c2ccc(Br)cc2)c1 | 103 |
| CCN(CC)c1ncnc2ccc(Br)cc12 | 101 |
| C/C(=C\C(=O)c1ccccc1)Nc1cccc(O)c1 | 107 |
| O=C(O)c1ccc(C=NNC(=O)c2cccc3ccccc23)cc1 | 104 |
| COCCCNc1nc(N)c([N+](=O)[O-])c(Nc2cc(OC)ccc2OC)n1 | 103 |
| C/C(=C\C(=O)c1ccccc1)Nc1ccc(O)cc1 | 101 |
| COc1ccccc1-c1cc(C(F)(F)F)nc(S(=O)(=O)CCCC(=O)O)n1 | 112 |
| Cn1c(=O)c2c(n3cnnc13)-c1ccccc1CC21CCCC1 | 101 |
| COc1cc(OC)cc(C(=O)Nc2ccc(-c3nc4ccccc4o3)cc2)c1 | 106 |
| COc1ccc(OC)c(Nc2nc(NCCC(C)C)nc(N)c2[N+](=O)[O-])c1 | 103 |
| Cc1ccc2c(Cl)cc(Cl)c(OCC(=O)O)c2n1 | 100 |
| Cc1cccc(C)c1Nc1ncnc(N)c1[N+](=O)[O-] | 101 |
| Nc1c(O)ccc2c1C(=O)c1ccccc1C2=O | 101 |
| CCC(=O)Nn1cnc2c(c1=O)C1(CCCCC1)Cc1ccccc1-2 | 101 |
| COc1cccc2c(Cl)c(CCCl)c(C)nc12 | 104 |
| Cc1cn2c(N)c(C=C3C=C(Cl)C(=O)C(Cl)=C3)c(=O)nc2s1 | 108 |

— PubChem BioAssay AID504338 (NMMLSC, 2011)
